Key:
Acetylcholinesterase = Acetylcholinesterase (Electrophorus electricus, UniProt O42275); experiment: Inhibition of electric eel AChE using acetylthiocholine iodide as substrate pretreated for 10 mins followed by substrate addition measured after 20 mins by Ellman's method
Cholinesterase = Cholinesterase (Equus caballus, UniProt P81908); experiment: Inhibition of horse serum BChE using butyrylthiocholine iodide as substrate pretreated for 10 mins followed by substrate addition measured after 20 mins by Ellman's method
Method in brief: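 Horse serum BChE was preincubated 10 min with test sample (20, 40, 60, 80, 100 μM). Butyrylthiocholine chloride (0.2 mM) was then added with DTNB (0.5 mM) in phosphate buffer pH 8 and incubated 20 min at 37 °C. Run in triplicate; IC50 by simple linear regression.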

Chain of Cholinesterase (P81908 whole entry): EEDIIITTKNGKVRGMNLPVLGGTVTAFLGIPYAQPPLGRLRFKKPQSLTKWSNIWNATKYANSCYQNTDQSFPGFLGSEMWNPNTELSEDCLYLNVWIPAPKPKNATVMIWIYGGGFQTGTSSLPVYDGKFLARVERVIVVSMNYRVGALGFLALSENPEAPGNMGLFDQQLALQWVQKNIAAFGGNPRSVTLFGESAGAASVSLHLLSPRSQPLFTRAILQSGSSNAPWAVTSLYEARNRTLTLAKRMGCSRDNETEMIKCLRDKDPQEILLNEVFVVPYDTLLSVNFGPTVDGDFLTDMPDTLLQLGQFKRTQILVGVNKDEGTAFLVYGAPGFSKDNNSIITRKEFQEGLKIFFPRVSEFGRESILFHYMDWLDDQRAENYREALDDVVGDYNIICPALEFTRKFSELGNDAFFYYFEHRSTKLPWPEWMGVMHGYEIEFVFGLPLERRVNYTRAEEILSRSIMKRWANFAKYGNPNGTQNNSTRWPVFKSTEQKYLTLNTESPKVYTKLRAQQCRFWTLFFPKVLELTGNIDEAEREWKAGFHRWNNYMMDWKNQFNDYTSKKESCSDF
Chain of Acetylcholinesterase (O42275 whole entry): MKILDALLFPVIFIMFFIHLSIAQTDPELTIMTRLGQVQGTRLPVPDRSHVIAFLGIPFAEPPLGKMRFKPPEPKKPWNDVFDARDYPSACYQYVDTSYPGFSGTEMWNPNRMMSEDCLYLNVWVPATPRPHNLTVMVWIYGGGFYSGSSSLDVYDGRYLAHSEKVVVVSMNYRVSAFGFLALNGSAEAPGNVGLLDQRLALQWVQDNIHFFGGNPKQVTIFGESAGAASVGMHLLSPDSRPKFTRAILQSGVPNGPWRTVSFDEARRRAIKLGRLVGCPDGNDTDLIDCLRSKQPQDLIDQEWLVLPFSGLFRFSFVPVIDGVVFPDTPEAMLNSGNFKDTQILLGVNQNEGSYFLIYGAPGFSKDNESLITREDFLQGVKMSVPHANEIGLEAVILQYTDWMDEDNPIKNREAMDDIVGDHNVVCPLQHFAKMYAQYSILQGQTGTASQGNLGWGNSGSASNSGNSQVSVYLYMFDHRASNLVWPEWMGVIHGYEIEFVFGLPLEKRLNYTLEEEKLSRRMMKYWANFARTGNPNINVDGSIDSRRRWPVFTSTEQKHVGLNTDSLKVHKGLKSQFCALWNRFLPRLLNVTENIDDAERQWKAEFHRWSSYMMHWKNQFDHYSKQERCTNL

## COc1ccc(-c2oc3ccccc3c(=O)c2O[C@@H]2O[C@H](COC(C)=O)[C@@H](OC(C)=O)[C@H](OC(C)=O)[C@H]2OC(C)=O)cc1
Acetylcholinesterase
  IC50: 20.7 µM
Cholinesterase
  IC50: 26 µM

## CC(=O)OC[C@H]1O[C@@H](Oc2c(-c3cccc4ccccc34)oc3ccccc3c2=O)[C@H](OC(C)=O)[C@@H](OC(C)=O)[C@@H]1OC(C)=O
Acetylcholinesterase
  IC50: 36.4 µM
Cholinesterase
  IC50: 18.7 µM

## CC(=O)OC[C@H]1O[C@@H](Oc2c(-c3ccc(F)cc3)oc3ccccc3c2=O)[C@H](OC(C)=O)[C@@H](OC(C)=O)[C@@H]1OC(C)=O
Acetylcholinesterase
  IC50: 29.2 µM
Cholinesterase
  IC50: 49.8 µM

## CC(=O)Nc1ccc(-c2oc3ccccc3c(=O)c2O[C@@H]2O[C@H](COC(C)=O)[C@@H](OC(C)=O)[C@H](OC(C)=O)[C@H]2OC(C)=O)cc1
Acetylcholinesterase
  IC50: 38.7 µM
Cholinesterase
  IC50: 39.7 µM

## CC(=O)OC[C@H]1O[C@@H](Oc2c(-c3ccc(Br)cc3)oc3ccccc3c2=O)[C@H](OC(C)=O)[C@@H](OC(C)=O)[C@@H]1OC(C)=O
Acetylcholinesterase
  IC50: 10.2 µM
Cholinesterase
  IC50: 3.12 µM

## CC(=O)OC[C@H]1O[C@@H](Oc2c(-c3ccc(Br)cc3)oc3cc(C)ccc3c2=O)[C@H](OC(C)=O)[C@@H](OC(C)=O)[C@@H]1OC(C)=O
Acetylcholinesterase
  IC50: 22.4 µM
Cholinesterase
  IC50: 30.6 µM

## CC(=O)OC[C@H]1O[C@@H](Oc2c(-c3ccccc3)oc3ccccc3c2=O)[C@H](OC(C)=O)[C@@H](OC(C)=O)[C@@H]1OC(C)=O
Acetylcholinesterase
  IC50: 103 µM
Cholinesterase
  IC50: 45.9 µM

## CC(=O)OC[C@H]1O[C@@H](Oc2c(-c3ccccc3C(=O)O)oc3ccccc3c2=O)[C@H](OC(C)=O)[C@@H](OC(C)=O)[C@@H]1OC(C)=O
Acetylcholinesterase
  IC50: 34 µM
Cholinesterase
  IC50: 48.4 µM

## CC(=O)OC[C@H]1O[C@@H](Oc2c(-c3ccc(CC(C)C)cc3)oc3ccccc3c2=O)[C@H](OC(C)=O)[C@@H](OC(C)=O)[C@@H]1OC(C)=O
Acetylcholinesterase
  IC50: 2.05 µM
Cholinesterase
  IC50: 5.42 µM

## CC(=O)OC[C@H]1O[C@@H](Oc2c(-c3cccs3)oc3ccccc3c2=O)[C@H](OC(C)=O)[C@@H](OC(C)=O)[C@@H]1OC(C)=O
Acetylcholinesterase
  IC50: 18.5 µM
Cholinesterase
  IC50: 25.5 µM
